Experimental data published in article PMC3251632 (Cancer research, 2011).
“Also recorded” adds a separate entry of the source.

Tests used:
[1] = target: σ-2 receptor (Homo sapiens, UniProt Q5BJF2); assay: Competitive displacement of fluorescent sigma-2 ligand SW120; assay type: binding, human (CFPAC cells); conditions: compared to non-conjugated SV119; CFPAC cells
[2] = ref ([30]–[32]); cited from earlier work
[3] = system: Akt; assay: Akt phosphorylation in CFPAC cells; assay type: cell-based, human
[4] = system: CFPAC tumors; assay: Xenograft CFPAC tumor growth; assay type: in vivo, human tumor in nude mice; conditions: daily treatment for one week, CFPAC-bearing nude mice, n = 12 per group
Summary of the method: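 Female nu/nu mice, 8–12 weeks old, carried 2 × 10^6 CFPAC cells in the flank. Treatment began ~2 weeks after implantation (mean diameter ~6–7 mm) and was given daily for one week, n = 12 per group. Tumour growth was measured by caliper as mean diameter. Groups were compared by one-tailed Student's t test.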

[5] = SW43 by itself, vs SV119; ref ([24]); cited from earlier work
[6] = system: pancreatic cancer cell lines; assay: Killing capacity in additional pancreatic cancer cell lines in vitro; assay type: cell-based; conditions: all cell lines under investigation; supplementary Fig. 3
[7] = system: Panc02 tumors; assay: In vivo apoptosis in Panc02 tumors; design: species or system mouse (C57BL/6); conditions: single i.p. dose (S2-Bim 400 μg), next day, n = 3
Summary of the method: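 Female C57BL/6 mice, 8–12 weeks old, received 1 × 10^6 Panc02 cells subcutaneously in the right flank. At two weeks (mean tumour diameter ~5 mm) they got a single i.p. dose of 400 μg. Tumours were harvested 24 h later. For TUNEL, tumours were stained directly. For caspase-3, tumours were minced to 1 mm and digested 45 min in RPMI with 1 mg/mL collagenase and 0.1 mg/mL DNase, filtered, ACK-lysed, resuspended in PBS pH 7.4, fixed in 1% paraformaldehyde, and read by flow cytometry for activated caspase-3.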

[8] = system: Panc02 tumors; assay: Syngeneic Panc02 tumor growth and survival; assay type: in vivo, mouse (C57BL/6); conditions: C57BL/6 mice with Panc02 tumors; supplementary Fig. 4
Summary of the method: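 Female C57BL/6 mice, 8–12 weeks old, carried 1 × 10^6 Panc02 cells in the flank. Dosing began ~2 weeks after implantation (mean diameter ~6–7 mm): i.p. every other day for two weeks, n = 12 per group. Mice were euthanised at tumour ulceration or a mean diameter of 15 mm. Survival was plotted as Kaplan-Meier curves and compared by log-rank test.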

[9] = system: Panc02 cells; assay: Caspase-3 activation; assay type: cell-based, mouse; conditions: 10 μM, 24 h, flow cytometry

Sequence of σ-2 receptor (Q5BJF2 whole entry): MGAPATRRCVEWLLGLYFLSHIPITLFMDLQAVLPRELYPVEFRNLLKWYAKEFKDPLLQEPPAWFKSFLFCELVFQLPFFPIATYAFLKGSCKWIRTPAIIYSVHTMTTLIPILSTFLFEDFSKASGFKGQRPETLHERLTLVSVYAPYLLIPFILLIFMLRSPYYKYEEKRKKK

Compound: CC(C)=CCN1CC[C@]2(C)c3cc(O)ccc3C[C@H]1[C@H]2C [(+)-pentazocine, reference compound]
- displacement of SW120 (in words) [1]: unable to compete off SW120

Compound: CC1(C)CCC(c2ccc(Cl)cc2)=C(CN2CCN(c3ccc(C(=O)NS(=O)(=O)c4ccc(N[C@H](CCN5CCOCC5)CSc5ccccc5)c(S(=O)(=O)C(F)(F)F)c4)cc3)CC2)C1 [ABT-263]
- oral bioavailability (in words) [2]: orally bioavailable

Compound: COc1ccc(C)cc1NC(=O)OC1C[C@H]2CCC[C@@H](C1)N2CCCCCCN (stereo partly drawn) [SV119]
- activation status of the two central kinases (Akt and p70 S6 kinase) ([3]; SV119 alone, 24 hours, also p70 S6 kinase (data not shown)): incapable of altering the activation status of these two central kinases
- tumor growth, CFPAC xenograft (in words) [4]: somewhat reduced tumor growth rate

Compound: COc1ccc(C)cc1NC(=O)OC1CC2CCCC(C1)N2CCCCCCCCCCN (stereo not drawn) [SW43]
- cytotoxicity relative to SV119 [5]: twice as cytotoxic by itself

Compound: EIWIAQEARRIGAEFNAYYAR-OH [S2-BimX]
- displacement of SW120 (in words) [1]: displaced SW120 in a dose-dependent fashion
- potency / response of pancreatic cancer cell lines (in words) [6]: virtually no activity in all cell lines tested; also recorded: complete loss of killing activity
- tumor cell apoptosis (activated caspase-3) in words [7]: only background signals
- time by which all mice had died [8]: 43 days post tumor inoculation
- tumor growth, CFPAC xenograft (in words) [4]: somewhat reduced tumor growth rate; also recorded: elicited SV119 baseline activity

Compound: LDPKLMKEEQMSQAQLFTRSFDDGL-OH [S2-CTMP-4]
- fold increase in apoptosis (caspase-3 induction) vs SV119 alone [9]: 1.3 fold
- interference with Akt activation (phosphorylation) ([3]; CFPAC cells, 24 hours post-treatment): capable of interfering with Akt activation
